# Measurements pooled from the literature.
# Compare with care: the assays were run in different laboratories.
# AKR1B1: Aldo-keto reductase family 1 member B1 (AKR1B1, Homo sapiens, UniProt P15121)
# LATS2: Serine/threonine-protein kinase LATS2 (LATS2, Homo sapiens, UniProt Q9NRM7)
Compound,target,read-out,action,method,IC50
Cc1cc2c(cc1C)N[C@H](c1ccccc1)[C@@H](O)C(=O)N2,"Tyrosine-protein kinase JAK2 (JAK2, Homo sapiens, UniProt O60674)",enzyme activity,inhibitor,ELISA,343 nM
COc1cc(/C=N/NC(=S)NN=Cc2ccc([N+](=O)[O-])o2)ccc1Oc1ccnc2cc(Cl)ccc12,AKR1B1,enzyme activity,inhibitor,absorbance,7850 nM
Nc1cnccc1Nc1ccc(Cl)c(Cl)c1,"Endonuclease 8-like 1 (NEIL1, Homo sapiens, UniProt Q96FI4)",enzyme activity,inhibitor,,> 100000 nM
O=C(Nc1c[nH]nc1-c1nc2cc(CN3CCOCC3)ccc2[nH]1)NC1CC1,LATS2,enzyme activity,inhibitor,radiometric,114 nM
COc1cc(/C=N/NC(=S)N/N=C/c2ccc(F)cc2)ccc1Oc1ccnc2cc(Cl)ccc12,AKR1B1,enzyme activity,inhibitor,absorbance,19500 nM
CC(C)C[C@H](NP(=O)(O)O[C@@H]1O[C@@H](C)[C@H](O)[C@@H](O)[C@H]1O)C(=O)N[C@@H](Cc1c[nH]c2ccccc12)C(=O)O,"Neprilysin (MME, Homo sapiens, UniProt P08473)",enzyme activity,inhibitor,,575 nM
OC1(c2ccc(-c3ccnc4[nH]cc(F)c34)cc2)CCCNC1 (stereo not drawn),LATS2,enzyme activity,inhibitor,radiometric,10 nM
COc1c(Cl)cccc1Nc1c(-c2ccncc2OC[C@@H]2COCCO2)[nH]c2c1C(=O)NCC2,"Tyrosine-protein kinase Lck, phosphorylated (LCK, Homo sapiens, UniProt P06239)",enzyme activity,inhibitor,TR-FRET,1130 nM
OC1(c2ccc(-c3ccnc4[nH]cc(F)c34)cc2)CCNC1 (stereo not drawn),LATS2,enzyme activity,inhibitor,radiometric,8.4 nM
COc1cc(/C=N/NC(=S)NN=Cc2scnc2C)ccc1Oc1ccnc2cc(Cl)ccc12,AKR1B1,enzyme activity,inhibitor,absorbance,17800 nM
Cc1cc(-c2ccnc3[nH]cc(F)c23)cc(F)c1[C@@]1(O)[C@H](C)CN(C(=O)CN)C[C@@H]1C,LATS2,target engagement in cells,,BRET,5.1 nM
O=C(NC1CCC2(CCCC2)CC1)c1ccc(-c2ccccc2)cc1,"Transient receptor potential cation channel subfamily M member 8 (TRPM8, Homo sapiens, UniProt Q7Z2W7)",ion current,,patch clamp,106 nM
COc1cc(/C=N/NC(=S)NN=Cc2ccncc2)ccc1Oc1ccnc2cc(Cl)ccc12,AKR1B1,enzyme activity,inhibitor,absorbance,9920 nM
C[C@@H]1CNC[C@H](C)[C@@]1(O)c1ccc(-c2ccnc3[nH]cc(F)c23)cc1,LATS2,enzyme activity,inhibitor,radiometric,8.7 nM
C=CC(=O)N1CCN(c2nc(=O)n(-c3c(C)ccnc3C(C)C)c3nc(-c4c(O)cccc4F)c(F)cc23)[C@@H](C)C1,"GTPase HRas (HRAS, Homo sapiens, UniProt P01112, C181S/C184S/C186S/G12C)",enzyme activity,inhibitor,,87.1 nM
